Source: PubChem
Pyk2 oligo antag – blocks oligomerization of human Pyk2 in cells; actives 0.83% (n = 99,000); Q14289; z-score (the deposit names both 25 µM and 10 µM); Q293 cells, Pyk2 FERM NanoBiT luminescence; hits give low values;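 active = Z-score of -3 or lower, scaled per plate to the spread of control and sample wells; inactive = z-score above -3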;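 also: negative z-score means lost luminescence so less FERM oligomerization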
Target sequence (Q14289 whole entry, looked up): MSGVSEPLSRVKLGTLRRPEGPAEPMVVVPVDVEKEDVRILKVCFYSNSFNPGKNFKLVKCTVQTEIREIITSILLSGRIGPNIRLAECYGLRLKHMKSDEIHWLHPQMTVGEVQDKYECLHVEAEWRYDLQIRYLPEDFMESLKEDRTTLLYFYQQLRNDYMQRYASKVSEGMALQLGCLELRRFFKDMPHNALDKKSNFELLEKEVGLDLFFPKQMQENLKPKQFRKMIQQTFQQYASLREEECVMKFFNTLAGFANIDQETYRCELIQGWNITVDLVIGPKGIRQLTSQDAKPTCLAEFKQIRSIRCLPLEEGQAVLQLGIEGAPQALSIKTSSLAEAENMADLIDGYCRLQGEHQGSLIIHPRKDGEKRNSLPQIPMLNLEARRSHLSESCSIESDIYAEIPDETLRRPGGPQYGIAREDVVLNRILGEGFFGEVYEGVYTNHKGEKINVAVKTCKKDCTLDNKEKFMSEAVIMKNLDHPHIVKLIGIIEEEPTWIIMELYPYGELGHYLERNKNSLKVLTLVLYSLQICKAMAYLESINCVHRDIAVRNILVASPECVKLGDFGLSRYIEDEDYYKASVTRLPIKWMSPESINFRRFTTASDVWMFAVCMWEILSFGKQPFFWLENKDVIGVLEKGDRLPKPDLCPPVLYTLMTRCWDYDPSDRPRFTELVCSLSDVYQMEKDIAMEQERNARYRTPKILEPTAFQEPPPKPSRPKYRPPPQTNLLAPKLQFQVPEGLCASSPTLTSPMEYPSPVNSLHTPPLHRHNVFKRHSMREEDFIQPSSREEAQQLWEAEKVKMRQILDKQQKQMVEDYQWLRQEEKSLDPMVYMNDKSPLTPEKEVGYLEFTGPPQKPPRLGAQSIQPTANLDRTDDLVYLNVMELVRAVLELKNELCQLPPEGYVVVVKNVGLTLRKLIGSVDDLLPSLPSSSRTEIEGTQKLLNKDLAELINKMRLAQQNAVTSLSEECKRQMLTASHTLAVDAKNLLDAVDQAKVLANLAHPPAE
Lung fibro prol – blocks proliferation of human lung fibroblasts | AID 719 | LL 47 human lung fibroblast viability, ATP luminescence; hits give low values | actives 1.1% (n = 85,000) | viability, % at 10 µM;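 active = viability at or below 50% in the single dose screen; inactive = viability above 50%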;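 also: compound exposure lasted 72 h before the ATP readout; 100% = median luminescence of untreated cell-only wells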
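Test system: LL 47 human lung fibroblasts / Incubation: 72 h compound exposure at 37 °C after overnight plating / Technique: luminescent ATP detection, CellTiter-Glo / Compound dosing: 0.1% DMSO in all compound wells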
H69AR growth 86K – growth inhibitors of human H69AR lung tumor cells; H69AR lung tumor viability, ATP luminescence, 72 h; hits give low values; viability, % at 10 µM; actives 6% (n = 85,000);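 active = viability at or below 40%; inactive = viability above 40%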;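 also: multidrug resistant small cell line overexpressing MRP-1 efflux transporter; 100% = mean luminescence of untreated control wells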
bCat KO growth – beta-catenin-lacking colon tumor cell growth suppression; viability, % at 10 µM; AID 818; actives 1.5% (n = 140,000); HCT116 beta-catenin knockout viability, CellTiter-Glo, 60 h; hits give low values;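 active = viability at or under a set limit, the compound median less 4 SD, cut at about 6% in these data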;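 also: 0% = Hyamine 1622 control at 20 µM and 100% = untreated cell control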
HCT116 PTEN-null – suppresses growth of cells with PTEN deletion; HCT116 PTEN-null viability, CellTiter-Glo, 60 h; hits give low values; AID 827; actives 1.2% (n = 140,000); viability, % at 10 µM;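 active = viability at or below a set limit, 4 SD under the median of all tested compounds, cut at about 3.7% in these data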;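 also: PTEN knockout HCT116 line with beta catenin targeted HCT116 as companion control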
HUVEC inhibit – blocks proliferation of human endothelial cells; actives 1.1% (n = 86,000); viability, % at 10 µM (by protocol); HUVEC proliferation, CellTiter-Glo luminescence, 72 h; hits give low values; AID 648;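 active = viability at or below 30%; inactive = viability above 30%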;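 also: 100% = median luminescence of DMSO-only cell control wells on each plate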
* = called active by the depositor. The entries come from a sample that favours hits as a whole.

`Cc1cc2c(c(=O)n1Cc1cccnc1)C(Cc1ccccc1)C(C#N)=C(N)O2` (stereo not given) gave Pyk2 oligo antag -0.91, Lung fibro prol 100, H69AR growth 86K 86, bCat KO growth 99, HCT116 PTEN-null 106 and HUVEC inhibit 87.
COC(=O)c1ccc2c(=O)n(CC3CCCO3)c(SCC(=O)Nc3ccccc3Cl)nc2c1 (stereo not given) was read as Pyk2 oligo antag -0.51, Lung fibro prol 80, H69AR growth 86K 8.2*, bCat KO growth 2.5*, HCT116 PTEN-null 2.2* and HUVEC inhibit 47.
O=C(COc1ccccc1)Nc1nnc(-c2ccc(Cl)s2)o1 was read as Lung fibro prol 104, H69AR growth 86K 93, bCat KO growth 100, HCT116 PTEN-null 111 and HUVEC inhibit 95.
Screening CC1=CC(C)(C)N2C(=O)C3(C(C#N)=C(N)Oc4cc(O)ccc43)c3c(C)c(C)cc1c32 (stereo not given) returned Pyk2 oligo antag -1.8, Lung fibro prol 78, H69AR growth 86K 4.4*, bCat KO growth 62, HCT116 PTEN-null 47 and HUVEC inhibit 4.8*.
`Cc1ccc(-c2nnc(SCC(=O)Nc3sc(C)c(C)c3C#N)n2C)cc1` gave Pyk2 oligo antag 0.18, Lung fibro prol 97, H69AR growth 86K 83, bCat KO growth 82, HCT116 PTEN-null 94 and HUVEC inhibit 83.
O=C1/C(=C/c2ccc(F)cc2)SC(=S)N1Nc1ncc(C(F)(F)F)cc1Cl was read as Pyk2 oligo antag 1.1, bCat KO growth 109 and HCT116 PTEN-null 87.
For CCOC(=O)CSC1=C(C#N)C(c2ccc(C)s2)CC(=O)N1 (stereo not given) the results were Pyk2 oligo antag -0.32, Lung fibro prol 57, H69AR growth 86K 35*, bCat KO growth 14, HCT116 PTEN-null 16 and HUVEC inhibit 51.
O=C(Cc1cccs1)Nc1ccc(Cl)cc1 was read as Pyk2 oligo antag -0.72, Lung fibro prol 100, H69AR growth 86K 99, bCat KO growth 88, HCT116 PTEN-null 87 and HUVEC inhibit 99.
Screening COc1ccc(C(c2nnnn2Cc2ccccc2)N2CCN(c3ccccc3)CC2)cc1 (stereo not given) returned Pyk2 oligo antag -3.8*, Lung fibro prol 89, H69AR growth 86K 94, bCat KO growth 79, HCT116 PTEN-null 71 and HUVEC inhibit 116.
CC(NC(=O)c1ccccc1)c1nc2ccccc2n1Cc1ccccc1F (stereo not given) was read as Lung fibro prol 92, H69AR growth 86K 12*, bCat KO growth 76, HCT116 PTEN-null 66 and HUVEC inhibit 103.
Screening CN(C)CCCN(C(=O)c1ccc2c(c1)CCCC2)c1nc2ccc(Cl)cc2s1 returned bCat KO growth 3.6* and HCT116 PTEN-null 2.7*.
`Oc1c(I)cc(Cl)c2cccnc12` gave Lung fibro prol 70, H69AR growth 86K 8.3*, bCat KO growth 18, HCT116 PTEN-null 8 and HUVEC inhibit 12*.
CN(C)/C=C1\C(=O)c2ccc(N(C)C)nc2CC1c1ccccc1 (stereo not given) was read as Lung fibro prol 94 and HUVEC inhibit 93.
`Cc1ccc(N2C(=O)C(Cl)=C(N3CCOCC3)C2=O)cc1Cl` gave bCat KO growth 86 and HCT116 PTEN-null 88.
CCOc1cccc(C2c3c(oc4ccccc4c3=O)C(=O)N2c2ccccn2)c1 (stereo not given) was read as Lung fibro prol 84, H69AR growth 86K 100, bCat KO growth 76, HCT116 PTEN-null 86 and HUVEC inhibit 72.
For Cn1c(SCC(=O)Nc2ccc3c(c2)OCCO3)nnc1-c1ccccn1 the results were Pyk2 oligo antag -0.33, Lung fibro prol 104, H69AR growth 86K 88, bCat KO growth 102, HCT116 PTEN-null 103 and HUVEC inhibit 97.
Screening COC(=O)C(C(=O)Nc1ccc(OC)cc1)C1CCCCCC1 (stereo not given) returned Pyk2 oligo antag -0.95, Lung fibro prol 83, H69AR growth 86K 21*, bCat KO growth 43, HCT116 PTEN-null 49 and HUVEC inhibit 75.
For Fc1ccc(Br)cc1C1C=C(c2cccnc2)Nc2ncnn21 (stereo not given) the results were Lung fibro prol 96, H69AR growth 86K 25*, bCat KO growth 33, HCT116 PTEN-null 30 and HUVEC inhibit 66.
For O=C(Cc1ccccc1)NC1c2ccccc2-c2ccccc21 the results were bCat KO growth 97 and HCT116 PTEN-null 94.
